This is an account of results in ChEMBL document CHEMBL3779820, “Discovery of a Novel Inhibitor of Histone Lysine-Specific Demethylase 1A (KDM1A/LSD1) as Orally Active Antitumor Agent” (J Med Chem, 2016).

Series [1] can be described thus: Anticlonogenic activity against 129sv mouse APL blast cells assessed as inhibition of colony formation of cells at 0.25 uM measured after 7 days relative to control. Format: functional. As to conditions: 168 h.
The target in series [2] is T1, Lysine-specific histone demethylase 2 (Homo sapiens, UniProt Q8NB78).
T1 sequence (Q8NB78 whole entry): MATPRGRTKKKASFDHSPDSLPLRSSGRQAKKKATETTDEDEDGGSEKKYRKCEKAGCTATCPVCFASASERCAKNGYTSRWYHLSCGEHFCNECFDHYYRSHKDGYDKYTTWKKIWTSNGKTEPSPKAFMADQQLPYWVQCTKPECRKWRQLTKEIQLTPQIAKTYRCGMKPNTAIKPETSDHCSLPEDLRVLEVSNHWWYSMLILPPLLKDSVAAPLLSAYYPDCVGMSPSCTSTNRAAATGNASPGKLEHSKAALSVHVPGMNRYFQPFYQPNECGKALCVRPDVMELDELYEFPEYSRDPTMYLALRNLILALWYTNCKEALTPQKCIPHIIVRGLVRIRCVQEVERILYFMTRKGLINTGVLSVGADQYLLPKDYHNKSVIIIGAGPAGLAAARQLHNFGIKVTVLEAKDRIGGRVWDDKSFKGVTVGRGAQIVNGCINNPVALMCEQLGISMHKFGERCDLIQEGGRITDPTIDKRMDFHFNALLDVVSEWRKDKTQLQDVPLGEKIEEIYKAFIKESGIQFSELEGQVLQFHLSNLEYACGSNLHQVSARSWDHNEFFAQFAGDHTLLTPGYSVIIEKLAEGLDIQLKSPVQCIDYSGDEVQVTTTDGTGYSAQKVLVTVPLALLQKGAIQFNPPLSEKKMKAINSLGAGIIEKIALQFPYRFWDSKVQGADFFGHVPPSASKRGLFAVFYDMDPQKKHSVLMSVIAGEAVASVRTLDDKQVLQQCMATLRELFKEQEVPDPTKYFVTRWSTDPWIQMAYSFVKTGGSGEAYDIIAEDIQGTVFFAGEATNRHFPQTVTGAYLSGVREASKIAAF
Kind of series: Inhibition of KDM1B (unknown origin).

Series [3] is described as follows: Anticlonogenic activity against human THP1 cells assessed as inhibition of colony formation of cells at 0.5 uM measured after 13 days relative to control. As to conditions: THP-1, […]. It is filed as functional. An outline of the steps:
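THP-1 cells (RPMI, 10% FBS, 2 mM L-glutamine, 37°C, 5% CO2) plated at 250 cells/plate in enriched methylcellulose medium with compound at 0.5 µM for 13 days.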

For series [4], the target named is Lysine-specific histone demethylase 1A (Homo sapiens) (UniProt O60341). Kind of series: Inhibition of KDM1A in human NB4 cells assessed as increase in CD11b mRNA expression at biochemical IC50 measured after 24 hrs by RT-PCR analysis relative to control. Format: cell-based. The settings on record: NB-4.
Series [5] shares this target. The experiment in a line: Inhibition of KDM1A in human NB4 cells assessed as increase in GFI1B mRNA expression at biochemical IC50 measured after 24 hrs by RT-PCR analysis relative to control. Format: cell-based. The settings on record: NB-4.
In series [6] the target is LSD1/CoREST complex (Homo sapiens, UniProt O60341). Kind of series: Inhibition of human recombinant KDM1A/CoREST expressed in Escherichia coli using mono-methylated H3-K4 peptide as substrate assessed as H2O2 release preincubated for 15 mins followed by substrate addition measured for 12 mins by fluorescence-based microplate reader analysis. An outline of the steps: (§1)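 Human recombinant KDM1A/CoREST, KDM1B, MAO A and MAO B used as enzyme sources; compounds incubated with the enzyme and results expressed as IC50.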

Series [7] addresses T2, Amine oxidase [flavin-containing] A (Homo sapiens, UniProt P21397).
T2 sequence (P21397 whole entry): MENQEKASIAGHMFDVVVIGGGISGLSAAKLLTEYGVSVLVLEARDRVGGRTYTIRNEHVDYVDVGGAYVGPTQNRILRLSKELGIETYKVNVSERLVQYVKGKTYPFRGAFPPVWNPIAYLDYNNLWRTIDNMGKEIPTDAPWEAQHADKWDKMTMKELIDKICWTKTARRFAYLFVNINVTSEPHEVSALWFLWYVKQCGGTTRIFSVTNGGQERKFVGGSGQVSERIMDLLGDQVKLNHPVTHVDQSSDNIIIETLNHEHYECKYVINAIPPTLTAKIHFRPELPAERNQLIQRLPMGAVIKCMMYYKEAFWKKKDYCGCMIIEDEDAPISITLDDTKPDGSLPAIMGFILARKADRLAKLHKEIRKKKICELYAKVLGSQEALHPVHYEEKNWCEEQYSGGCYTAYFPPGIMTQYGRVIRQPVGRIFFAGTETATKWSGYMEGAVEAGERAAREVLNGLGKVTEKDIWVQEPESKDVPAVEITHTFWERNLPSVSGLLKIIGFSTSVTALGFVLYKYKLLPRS
The experiment in a line: Inhibition of human recombinant MAOA expressed in Pichia pastoris preincubated for 15 mins measured after 30 mins by bioluminescent-coupled assay. The method in brief: as §1

Series [8] is described as follows: Antitumor activity against 129SvEv mouse APL blast cells implanted in nonirradiated 129SvEv mouse assessed as increase in survival of leukemic mouse at 0.0125 mg/kg, ip administered for 5 days per week for 2 weeks by Kaplan-Meier plot analysis relative to vehicle control. Format: functional. An outline of the steps:
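One million leukemic blasts from 129SvEv mice given iv to non-irradiated syngeneic recipients; groups of at least 6 mice randomized. Dosing began once blasts appeared in peripheral blood (about day 10). Drug dissolved in 40% PEG 400 in 5% glucose and given ip. Survival compared with the vehicle group by Kaplan–Meier analysis.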

Series [9] concerns THP-1. The experiment in a line: Induction of differentiation of human THP1 cells after 13 days by cytospin assay. Format: functional, cell-based. An outline of the steps: (§2)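 THP-1 cells cultured 13 days in semisolid methylcellulose with compound at 0.5 µM; colony morphology imaged, and cells recovered at end of culture examined as May Grunwald-Giemsa-stained cytospin preparations.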

In series [10] the test system is THP-1. Kind of series: Induction of differentiation of human THP1 cells assessed assessed as alteration in morphology of colonies after 13 days by May Grunwald-Giemsa staining based assay. Format: functional, cell-based. An outline of the steps: as §2
The target in series [11] is T3, Amine oxidase [flavin-containing] B (Homo sapiens, UniProt P27338).
T3 sequence (P27338 whole entry): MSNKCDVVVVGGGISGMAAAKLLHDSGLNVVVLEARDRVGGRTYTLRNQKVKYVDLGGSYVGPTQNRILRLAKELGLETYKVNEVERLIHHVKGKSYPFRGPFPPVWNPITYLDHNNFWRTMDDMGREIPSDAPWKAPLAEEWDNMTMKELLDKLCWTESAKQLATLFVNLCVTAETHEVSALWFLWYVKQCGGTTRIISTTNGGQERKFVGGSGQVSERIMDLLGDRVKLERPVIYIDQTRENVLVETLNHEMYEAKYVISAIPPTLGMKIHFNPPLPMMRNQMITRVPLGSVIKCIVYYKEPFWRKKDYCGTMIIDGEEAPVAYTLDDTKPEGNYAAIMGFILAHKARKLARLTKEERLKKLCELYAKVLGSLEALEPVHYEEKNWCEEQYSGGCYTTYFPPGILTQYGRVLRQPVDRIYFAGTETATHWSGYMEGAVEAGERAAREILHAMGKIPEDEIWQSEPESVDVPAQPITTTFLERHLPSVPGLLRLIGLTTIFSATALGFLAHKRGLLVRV
Kind of series: Inhibition of human recombinant MAOB expressed in Pichia pastoris preincubated for 15 mins measured after 30 mins by bioluminescent-coupled assay. An outline of the steps:
as §1

Series [12] is described as follows: Tmax in CD1 mouse at 15 mg/kg, po administered as single dose. Format: ADME, organism-based. The settings on record: in vivo. An outline of the steps:
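Single dose to CD1 mice: 5 mg/kg iv in 5% glucose with 10% tween 80, or 15 mg/kg orally in 5% glucose with 40% PEG. Plasma parameters derived from concentration–time profiles.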

For series [13], the species on record is Homo sapiens. The experiment in a line: Selectivity ratio of IC50 for human recombinant MAOA expressed in Pichia pastoris to IC50 for human recombinant KDM1A/CoREST expressed in Escherichia coli.

Structures are written as SMILES. The source made the active and inactive calls. The calls are words filed in the database; no cut-off is given here. Bounds are passed on as bounds.

`N[C@@H]1C[C@H]1c1ccc(NC(=O)c2ccccc2)cc1`: the inhibition at 0.25 µM in series [1] was 73%. The molecule also showed an IC50 in series [2] of 58.3 µM. Also, the inhibition at 0.5 µM in series [3] worked out at 8%.
Consider `CN1CCN(c2ccc(C(=O)Nc3ccc([C@H]4C[C@@H]4N)cc3)cc2)CC1`, for which the fold change (FC) in series [4] came to 3.1; in [5], 3. Further, in [6], the IC50 is 230 nM.
Consider `CN1CCN(c2ccc(C(=O)Nc3ccc([C@@H]4C[C@H]4N)cc3)cc2)CC1` [listing 1 of 2 here], for which the IC50 in series [6] is 84 nM.
Consider `N[C@H]1CC[C@H](N[C@@H]2C[C@H]2c2ccccc2)CC1`, for which the fold change (FC) in series [4] is 5.1; in [5], 7. Further, the IC50 in [7] was found to be 48400 nM; in series [2] it was 43.4 µM. Moreover, in [1], the inhibition at 0.25 µM amounted to 84%. Further, the Activity in series [8] amounted to 14%. In addition, the result in series [9] and in [10] was Active. Also, the inhibition at 0.5 µM in series [3] was found to be 58%.
Turning to `CN1CCN(c2ccc(C(=O)Nc3ccc([C@@H]4C[C@H]4N)cc3)cc2)CC1` [listing 2 of 2 here], the fold change (FC) in series [4] was 3.9; in series [5] it was 4.2.
For the molecule `N[C@@H]1C[C@H]1c1ccc(NC(=O)c2ccc(-c3ccoc3)cc2)cc1` (racemic), the IC50 in series [7] came to 40 nM; in [6] it was 22.5 nM; in series [11], 0.087 µM; in [2] it was 51 µM.
For `N[C@@H]1C[C@H]1c1ccc(NC(=O)c2ccc(N3CCOC3=O)cc2)cc1` (racemic), the figures for the IC50 in [7], in series [6] and in [11] were 29.7 nM, 33.5 nM and 1.6 µM, respectively.
Consider `N[C@@H]1C[C@H]1c1ccc(NC(=O)c2cccc(NC(=O)OCc3ccccc3)c2)cc1` (racemic), for which the IC50 in [7] is 25 nM; in series [6], 42.6 nM; in series [11] it was over 100 µM; in series [2], 11.6 µM.
As to `CN1CCN(c2ccc(C(=O)Nc3ccc([C@@H]4C[C@H]4N)cc3)cc2)CC1.Cl.Cl` (racemic), the IC50 in series [6] was found to be 189 nM. The Tmax in [12] was determined as 12 h.
Consider `N[C@@H]1C[C@H]1c1ccc(NC(=O)c2ccc(N3CCOCC3)cc2)cc1` (racemic), for which the IC50 was determined as 54.8 nM in [7], 61.5 nM in series [6], 0.6 µM in series [11] and 74.7 µM in series [2].
`CN1CCC(c2ccc(C(=O)Nc3ccc([C@@H]4C[C@H]4N)cc3)cc2)CC1.Cl` (racemic): the fold change (FC) in series [4] was 3.4; in series [5], 4.1. In addition, the 50% inhibitory concentration (IC50) in [6] turned out to be 51.2 nM. Besides, the Tmax in [12] was determined as 18 h.
`CN1CCN(c2ccc(C(=O)Nc3ccc([C@@H]4C[C@H]4N)cc3)cc2)CC1` (racemic): the results for the fold change (FC) in [4] and in series [5] were 3.2 and 4.9, respectively.
`N[C@@H]1C[C@H]1c1ccc(NC(=O)c2ccc(N3CCOCC3)c(NC(=O)OCc3ccccc3)c2)cc1` (relative stereo): the values for the fold change (FC) in series [4] and in series [5] were 3.8 and 4.8, respectively. Also, the IC50 in series [7] was determined as 193 nM; in series [6], 61.4 nM; in series [11] it was 62.9 µM; in series [2], 5.7 µM. Also, the inhibition at 0.25 µM in series [1] is 59%.
For `N[C@@H]1C[C@H]1c1ccc(NC(=O)c2ccc(N3CCCCC3)c(NC(=O)OCc3ccccc3)c2)cc1` (relative stereo), the IC50 in series [6] was found to be 308 nM.
With `CN1CCN(c2ccc(C(=O)Nc3ccc([C@@H]4C[C@H]4N)cc3)cc2NC(=O)OCc2ccccc2)CC1` (relative stereo), the fold change (FC) in series [4] was 3; in [5] it was 4.5. Moreover, the IC50 was 1000 nM in series [7], over 100 µM in series [11] and 4.3 µM in [2]. Further, in series [1], the inhibition at 0.25 µM stood at 57%. Further, the Ratio IC50 in series [13] was over 10.
With `N[C@@H]1C[C@H]1c1ccc(NC(=O)c2ccc(NC(=O)OCc3ccccc3)c(N3CCOCC3)c2)cc1` (relative stereo), the fold change (FC) in series [4] was 3.2; in series [5], 5.6. The IC50 in series [7] is 345 nM; in [11], 27.8 µM; in series [2], 14.9 µM. In addition, the inhibition at 0.25 µM in [1] came out at 57%.
